Consider nine compounds from ChEMBL document CHEMBL3272253, “Relationship of molecular structure to in vivo scintigraphic distribution patterns of carbon-11 labeled compounds. 3. (11C)Hydantoins” (J Med Chem, 1976).

The structures appear in SMILES notation.

Holding throughout (type): ADME, organism-based, Canis lupus familiaris
Common to all, as to settings: in vivo

Series [1] concerns Canis familiaris. The series can be described thus: Drug level in iv dosed dog after 5 to 30 mins by gamma-scintillation counting analysis. The procedure, abridged:
(§1)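 Carbon-11-labeled hydantoin, 1–59 mCi of final product, dissolved in 1–1.5% aqueous NaOH and given iv to dogs. Distribution imaged serially for up to 2 hr or more with a scintillation camera fitted with a pinhole collimator (1-cm hyperbolic aperture), with whole-body scintiphotos at about 5 and 30 min. Readout is qualitative to semiquantitative; no coincidence imaging.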

Series [2] has as its system Nucleic Acid. The series can be described thus: Ratio of drug level in iv dosed dog lung to temporal muscle after 73 mins by gamma-scintillation counting analysis. The procedure, abridged:
(§2)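 Dogs were dosed iv with 11C-labeled hydantoin. Tissues and fluids were collected at necropsy 73 or 80 min post-dose and counted at fixed geometry in front of a thallium-activated NaI scintillation detector. Values are cpm/g of tissue divided by cpm/g of temporal muscle.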

Series [3] relates to Nucleic Acid. Briefly: Ratio of drug level in iv dosed dog cerebrospinal fluid to temporal muscle after 73 mins by gamma-scintillation counting analysis. The procedure, abridged:
as §2

The subject of series [4] is Nucleic Acid. The series can be described thus: Ratio of drug level in iv dosed dog mesenteric fat to temporal muscle after 73 mins by gamma-scintillation counting analysis. Put shortly:
as §2

Series [5] deals with Nucleic Acid. The series can be described thus: Ratio of drug level in iv dosed dog pancreas to temporal muscle after 73 mins by gamma-scintillation counting analysis. The procedure, abridged: as §2
The test system of series [6] is Nucleic Acid. The series can be described thus: Ratio of drug level in iv dosed dog bile to temporal muscle after 73 mins by gamma-scintillation counting analysis. The procedure, abridged:
as §2

Series [7] can be described thus: Drug level in iv dosed dog lung after 5 to 30 mins by gamma-scintillation counting analysis. Put shortly:
as §1

For series [8], the system named is Nucleic Acid. Briefly: Ratio of drug level in iv dosed dog blood to temporal muscle after 73 mins by gamma-scintillation counting analysis. Put shortly:
as §2

In series [9] the test system is Nucleic Acid. The series can be described thus: Ratio of drug level in iv dosed dog urine to temporal muscle after 73 mins by gamma-scintillation counting analysis. The procedure, abridged:
as §2

Series [10] has as its system Nucleic Acid. The series can be described thus: Ratio of drug level in iv dosed dog kidney to temporal muscle after 73 mins by gamma-scintillation counting analysis. The procedure, abridged: as §2
Series [11] has as its system Nucleic Acid. Briefly: Ratio of drug level in iv dosed dog stomach to temporal muscle after 73 mins by gamma-scintillation counting analysis. Put shortly:
as §2

Series [12] concerns Liver. The series can be described thus: Drug level in iv dosed dog liver after 5 to 30 mins by gamma-scintillation counting analysis. Put shortly:
as §1

For series [13], the system named is Nucleic Acid. Briefly: Ratio of drug level in iv dosed dog liver to temporal muscle after 73 mins by gamma-scintillation counting analysis. The procedure, abridged:
as §2

Series [14] concerns Nucleic Acid. Briefly: Ratio of drug level in iv dosed dog spleen to temporal muscle after 73 mins by gamma-scintillation counting analysis. Put shortly: as §2
Series [15] relates to Nucleic Acid. Briefly: Ratio of drug level in iv dosed dog brain to temporal muscle after 73 mins by gamma-scintillation counting analysis. The procedure, abridged:
as §2

Series [16] has as its system Nucleic Acid. The series can be described thus: Ratio of drug level in iv dosed dog washed heart to temporal muscle after 73 mins by gamma-scintillation counting analysis. Put shortly:
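[11C]-labeled hydantoin, from carrier-free [11C]HCN, given intravenously to dogs. Heart washed and taken at necropsy 73 min after dosing, along with temporal muscle. Tissues were counted at fixed geometry before a thallium-activated NaI scintillation detector. Value is cpm/g washed heart divided by cpm/g temporal muscle.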

Series [17] can be described thus: Drug level in iv dosed dog kidney after 5 to 30 mins by gamma-scintillation counting analysis. The procedure, abridged: as §1
A short description of series [18]: Drug excretion in iv dosed dog urine after 5 to 30 mins by gamma-scintillation counting analysis. Put shortly: as §1
Series [19] can be described thus: Drug level in iv dosed dog vein by gamma-scintillation counting analysis. Put shortly: as §1
Series [20] is described as follows: Drug level in iv dosed dog kidney by gamma-scintillation counting analysis. Put shortly: as §1
The nature of series [21]: Drug level in iv dosed dog lung by gamma-scintillation counting analysis. Put shortly:
as §1

The nature of series [22]: Drug excretion in iv dosed dog urine by gamma-scintillation counting analysis. The procedure, abridged:
as §1

Series [23] has as its system Liver. Briefly: Drug level in iv dosed dog liver by gamma-scintillation counting analysis. Put shortly: as §1
Series [24] concerns Canis familiaris. The series can be described thus: Drug level in iv dosed dog by gamma-scintillation counting analysis. Put shortly:
as §1

In the next series the test system is Brain. Briefly: Drug level in iv dosed dog brain by gamma-scintillation counting analysis. Put shortly:
as §1

As to `CC1(c2ccccc2)NC(=O)N[11C]1=O` (configuration not stated), the Drug uptake result with Canis familiaris [1] is “Active”.
As to `CCC1(c2ccccc2)NC(=O)N[11C]1=O` (configuration not stated), the Ratio with Nucleic Acid [2] was found to be 0.75; in the series on Nucleic Acid [3], 2.67; in the series with Nucleic Acid [4], 0.75; with Nucleic Acid [5], 1.67; in the series with Nucleic Acid [6], 1.58; with Nucleic Acid [8] it was 1. Also, the Ratio stood at 0.67 with Nucleic Acid [9]; 1.25 in the series on Nucleic Acid [10]; 0.92 in the series on Nucleic Acid [11]; 1.33 with Nucleic Acid [13]; 1.25 in the series on Nucleic Acid [14]; 1.25 in the series on Nucleic Acid [15]. In addition, the Ratio in the series on Nucleic Acid [16] turned out to be 1. In addition, the Drug uptake entry (in series [7]; with Canis familiaris [1]; with Liver [12]) was “Active” throughout.
Take `CCCC1(c2ccccc2)NC(=O)N[11C]1=O` (configuration not stated): the Drug uptake result in the series on Canis familiaris [1] is “Active”.
On to `O=C(O)CCC1(c2ccccc2)NC(=O)N[11C]1=O` (configuration not stated), for which the Drug uptake result (in series [17]; with Canis familiaris [1]) was “Active” in each case. Also, the Drug excretion entry in [18] is recorded as “metabolite_detected”.
Regarding `O=C1N[11C](=O)C2(CCCCC2)N1`, the Drug uptake result (in series [19]; in series [20]; in series [21]; in the series with Liver [23]; in the series with Canis familiaris [24]) was “Active” throughout. The Drug excretion entry in [22] is listed as “metabolite_detected”.
With `O=C1N[11C](=O)C2(CCCCCC2)N1`, the Drug uptake entry in the series with Brain and in the series on Liver [23] was “Active” in each case.
Take `O=C1N[11C](=O)C2(CCCCCCC2)N1`: the Drug uptake entry in the series on Brain was “Not Active”.
For the compound `O=C1N[11C](=O)C2(N1)c1ccccc1-c1ccccc12`, in the series on Brain, the Drug uptake result is given as “Not Active”.
For the compound `O=C1N[11C](=O)C2(CCCc3ccccc32)N1` (configuration not stated), the Drug uptake entry with Brain was “Not Active”.
